Measured values taken from ChEMBL document CHEMBL5303300, “EUbOPEN Chemogenomics Library - Multiplex” (2023).
“And” between values parts separate entries of the source, which are not always exact repeats. Identical values can stand only once.

Tested on: HEK-293T
Test: Multiplex assay against HEK293T
Assay type: toxicity, cell-based
Conditions: human, number of replicates 2
Summary of the method: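 At seeding, live cells were stained with Hoechst33342, BioTracker Green Microtubule Cytoskeleton Dye, MitoTracker Red and Annexin V Alexa Fluor 680. After compound addition they were imaged on a CQ1 microscope at 37°C and 5% CO2, and CellPathfinder machine-learning gating sorted them into Hoechst high-intensity objects or normal cells, with normal cells further split into healthy, pyknosed or fragmented nuclei and pyknosed cells into mitotic or apoptotic. Tubulin, mitochondrial-mass and membrane-permeability phenotypes are given as per cents of cells with healthy nuclei.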

[1] = 12 h, 1 µM, compound concentration 1 uM
[2] = 12 h, 10 µM, compound concentration 10 uM
[3] = 24 h, 1 µM, compound concentration 1 uM
[4] = 24 h, 10 µM, compound concentration 10 uM
[5] = 48 h, 1 µM, compound concentration 1 uM
[6] = 48 h, 10 µM, compound concentration 10 uM

CN(C)C/C=C/C(=O)Nc1ccc(C(=O)Nc2cccc(Nc3ncc(Cl)c(-c4c[nH]c5ccccc45)n3)c2)cc1
Population Apoptotic (%) [1]: 42% and 60% | Population Fragmented Nuclei (%) [1]: 2% and 4% | Population Healthy Nuclei (%) [1]: 51% and 52% | Population Hoechst High Intensity Objects (%) [1]: 23% and 21% | Population Membrane Permeable-Phenotype (%) [1]: 9% and 14% | Population Mitochondria Different-Phenotype (%) [1]: 37% and 41% | Population Mitotic Cells (%) [1]: 57% and 40% | Population Normal (%) [1]: 76% and 78% | Population Pyknosed Nuclei (%) [1]: 46% and 43% | Population Tubulin-Different-Phenotype (%) [1]: 89% and 83% | Total Cell Count [1]: 442 and 379 | Population Apoptotic (%) [2]: 52% and 73% | Population Fragmented Nuclei (%) [2]: 3% and 2% | Population Healthy Nuclei (%) [2]: 61% and 57% | Population Hoechst High Intensity Objects (%) [2]: 17% and 19% | Population Membrane Permeable-Phenotype (%) [2]: 10% and 5% | Population Mitochondria Different-Phenotype (%) [2]: 26% and 31% | Population Mitotic Cells (%) [2]: 47% and 26% | Population Normal (%) [2]: 82% and 80% | Population Pyknosed Nuclei (%) [2]: 35% and 40% | Population Tubulin-Different-Phenotype (%) [2]: 91% and 95% | Total Cell Count [2]: 459 and 452 | Population Apoptotic (%) [3]: 61% and 75% | Population Fragmented Nuclei (%) [3]: 4% and 5% | Population Healthy Nuclei (%) [3]: 43% and 50% | Population Hoechst High Intensity Objects (%) [3]: 24% and 23% | Population Membrane Permeable-Phenotype (%) [3]: 10% and 5% | Population Mitochondria Different-Phenotype (%) [3]: 44% and 45% | Population Mitotic Cells (%) [3]: 38% and 24% | Population Normal (%) [3]: 75% and 76% | Population Pyknosed Nuclei (%) [3]: 51% and 43% | Population Tubulin-Different-Phenotype (%) [3]: 84% and 77% | Total Cell Count [3]: 394 and 349 | Population Apoptotic (%) [4]: 67% and 83% | Population Fragmented Nuclei (%) [4]: 6% and 4% | Population Healthy Nuclei (%) [4]: 49% and 46% | Population Hoechst High Intensity Objects (%) [4]: 19% and 20% | Population Membrane Permeable-Phenotype (%) [4]: 9% and 3% | Population Mitochondria Different-Phenotype (%) [4]: 22% and 35% | Population Mitotic Cells (%) [4]: 32% and 16% | Population Normal (%) [4]: 80% and 79% | Population Pyknosed Nuclei (%) [4]: 43% and 48% | Population Tubulin-Different-Phenotype (%) [4]: 87% and 94% | Total Cell Count [4]: 472 and 454 | Population Apoptotic (%) [5]: 79% and 73% | Population Fragmented Nuclei (%) [5]: 8% and 7% | Population Healthy Nuclei (%) [5]: 49% and 42% | Population Hoechst High Intensity Objects (%) [5]: 20% and 22% | Population Membrane Permeable-Phenotype (%) [5]: 3% and 7% | Population Mitochondria Different-Phenotype (%) [5]: 43% and 55% | Population Mitotic Cells (%) [5]: 20% and 26% | Population Normal (%) [5]: 79% and 77% | Population Pyknosed Nuclei (%) [5]: 42% and 49% | Population Tubulin-Different-Phenotype (%) [5]: 63% and 74% | Total Cell Count [5]: 354 and 385 | Population Apoptotic (%) [6]: 79% and 85% | Population Fragmented Nuclei (%) [6]: 8% and 7% | Population Healthy Nuclei (%) [6]: 36% and 31% | Population Hoechst High Intensity Objects (%) [6]: 21% and 19% | Population Membrane Permeable-Phenotype (%) [6]: 7% and 3% | Population Mitochondria Different-Phenotype (%) [6]: 33% and 41% | Population Mitotic Cells (%) [6]: 20% and 14% | Population Normal (%) [6]: 78% and 80% | Population Pyknosed Nuclei (%) [6]: 54% and 60% | Population Tubulin-Different-Phenotype (%) [6]: 82% and 97% | Total Cell Count [6]: 449 and 445

CC(C)N(CCCCOCC(=O)NS(C)(=O)=O)c1cnc(-c2ccccc2)c(-c2ccccc2)n1 [SELEXIPAG]
Population Apoptotic (%) [1]: 50% and 55% | Population Fragmented Nuclei (%) [1]: 3% and 4% | Population Healthy Nuclei (%) [1]: 81% and 80% | Population Hoechst High Intensity Objects (%) [1]: 8% and 6% | Population Membrane Permeable-Phenotype (%) [1]: 2% | Population Mitochondria Different-Phenotype (%) [1]: 17% and 14% | Population Mitotic Cells (%) [1]: 49% and 44% | Population Normal (%) [1]: 91% and 93% | Population Pyknosed Nuclei (%) [1]: 14% and 15% | Population Tubulin-Different-Phenotype (%) [1]: 52% and 41% | Total Cell Count [1]: 669 and 660 | Population Apoptotic (%) [2]: 58% and 64% | Population Fragmented Nuclei (%) [2]: 5% and 6% | Population Healthy Nuclei (%) [2]: 80% and 81% | Population Hoechst High Intensity Objects (%) [2]: 9% and 10% | Population Membrane Permeable-Phenotype (%) [2]: 1% and 0% | Population Mitochondria Different-Phenotype (%) [2]: 14% and 15% | Population Mitotic Cells (%) [2]: 41% and 35% | Population Normal (%) [2]: 90% and 89% | Population Pyknosed Nuclei (%) [2]: 14% and 11% | Population Tubulin-Different-Phenotype (%) [2]: 51% and 44% | Total Cell Count [2]: 616 and 713 | Population Apoptotic (%) [3]: 46% and 55% | Population Fragmented Nuclei (%) [3]: 6% and 7% | Population Healthy Nuclei (%) [3]: 83% and 81% | Population Hoechst High Intensity Objects (%) [3]: 7% and 8% | Population Membrane Permeable-Phenotype (%) [3]: 2% and 1% | Population Mitochondria Different-Phenotype (%) [3]: 4% and 3% | Population Mitotic Cells (%) [3]: 53% and 45% | Population Normal (%) [3]: 92% and 91% | Population Pyknosed Nuclei (%) [3]: 9% and 11% | Population Tubulin-Different-Phenotype (%) [3]: 27% and 22% | Total Cell Count [3]: 1034 and 989 | Population Apoptotic (%) [4]: 50% and 54% | Population Fragmented Nuclei (%) [4]: 13% and 7% | Population Healthy Nuclei (%) [4]: 77% and 82% | Population Hoechst High Intensity Objects (%) [4]: 10% and 9% | Population Membrane Permeable-Phenotype (%) [4]: 2% and 1% | Population Mitochondria Different-Phenotype (%) [4]: 2% and 5% | Population Mitotic Cells (%) [4]: 50% and 45% | Population Normal (%) [4]: 89% and 90% | Population Pyknosed Nuclei (%) [4]: 8% and 9% | Population Tubulin-Different-Phenotype (%) [4]: 13% and 24% | Total Cell Count [4]: 1214 and 906 | Population Apoptotic (%) [5]: 13% and 14% | Population Fragmented Nuclei (%) [5]: 12% and 10% | Population Healthy Nuclei (%) [5]: 83% and 86% | Population Hoechst High Intensity Objects (%) [5]: 8% | Population Membrane Permeable-Phenotype (%) [5]: 4% and 5% | Population Mitochondria Different-Phenotype (%) [5]: 0% | Population Mitotic Cells (%) [5]: 86% and 85% | Population Normal (%) [5]: 91% | Population Pyknosed Nuclei (%) [5]: 3% | Population Tubulin-Different-Phenotype (%) [5]: 7% | Total Cell Count [5]: 2736 and 2374 | Population Apoptotic (%) [6]: 25% and 19% | Population Fragmented Nuclei (%) [6]: 25% and 22% | Population Healthy Nuclei (%) [6]: 71% and 75% | Population Hoechst High Intensity Objects (%) [6]: 9% | Population Membrane Permeable-Phenotype (%) [6]: 5% and 7% | Population Mitochondria Different-Phenotype (%) [6]: 0% | Population Mitotic Cells (%) [6]: 74% and 80% | Population Normal (%) [6]: 90% | Population Pyknosed Nuclei (%) [6]: 2% | Population Tubulin-Different-Phenotype (%) [6]: 8% and 13% | Total Cell Count [6]: 3157 and 2195

C[C@@H](Oc1cc(-n2cnc3ccc(OC4CCN(C)CC4)cc32)sc1C(N)=O)c1ccccc1Cl [GSK-579289A]
Population Apoptotic (%) [1]: 49% and 50% | Population Fragmented Nuclei (%) [1]: 4% and 2% | Population Healthy Nuclei (%) [1]: 79% and 81% | Population Hoechst High Intensity Objects (%) [1]: 7% and 8% | Population Membrane Permeable-Phenotype (%) [1]: 8% and 3% | Population Mitochondria Different-Phenotype (%) [1]: 27% and 24% | Population Mitotic Cells (%) [1]: 50% | Population Normal (%) [1]: 93% and 91% | Population Pyknosed Nuclei (%) [1]: 16% | Population Tubulin-Different-Phenotype (%) [1]: 88% and 90% | Total Cell Count [1]: 686 and 707 | Population Apoptotic (%) [2]: 72% and 75% | Population Fragmented Nuclei (%) [2]: 2% and 1% | Population Healthy Nuclei (%) [2]: 79% and 84% | Population Hoechst High Intensity Objects (%) [2]: 19% and 10% | Population Membrane Permeable-Phenotype (%) [2]: 7% and 3% | Population Mitochondria Different-Phenotype (%) [2]: 69% and 73% | Population Mitotic Cells (%) [2]: 27% and 25% | Population Normal (%) [2]: 80% and 89% | Population Pyknosed Nuclei (%) [2]: 17% and 13% | Population Tubulin-Different-Phenotype (%) [2]: 82% and 85% | Total Cell Count [2]: 381 and 356 | Population Apoptotic (%) [3]: 41% and 65% | Population Fragmented Nuclei (%) [3]: 1% and 3% | Population Healthy Nuclei (%) [3]: 75% | Population Hoechst High Intensity Objects (%) [3]: 8% and 7% | Population Membrane Permeable-Phenotype (%) [3]: 2% and 0% | Population Mitochondria Different-Phenotype (%) [3]: 55% and 62% | Population Mitotic Cells (%) [3]: 58% and 34% | Population Normal (%) [3]: 91% and 92% | Population Pyknosed Nuclei (%) [3]: 22% and 21% | Population Tubulin-Different-Phenotype (%) [3]: 93% and 95% | Total Cell Count [3]: 585 and 584 | Population Apoptotic (%) [4]: 78% and 69% | Population Fragmented Nuclei (%) [4]: 7% and 6% | Population Healthy Nuclei (%) [4]: 75% and 79% | Population Hoechst High Intensity Objects (%) [4]: 23% and 16% | Population Membrane Permeable-Phenotype (%) [4]: 1% | Population Mitochondria Different-Phenotype (%) [4]: 88% and 75% | Population Mitotic Cells (%) [4]: 21% and 30% | Population Normal (%) [4]: 76% and 84% | Population Pyknosed Nuclei (%) [4]: 16% and 14% | Population Tubulin-Different-Phenotype (%) [4]: 66% and 80% | Total Cell Count [4]: 362 and 350 | Population Apoptotic (%) [5]: 68% and 63% | Population Fragmented Nuclei (%) [5]: 3% and 4% | Population Healthy Nuclei (%) [5]: 85% and 83% | Population Hoechst High Intensity Objects (%) [5]: 6% and 13% | Population Membrane Permeable-Phenotype (%) [5]: 1% and 0% | Population Mitochondria Different-Phenotype (%) [5]: 67% | Population Mitotic Cells (%) [5]: 31% and 36% | Population Normal (%) [5]: 93% and 86% | Population Pyknosed Nuclei (%) [5]: 10% and 11% | Population Tubulin-Different-Phenotype (%) [5]: 89% and 90% | Total Cell Count [5]: 471 and 559 | Population Apoptotic (%) [6]: 67% and 73% | Population Fragmented Nuclei (%) [6]: 12% and 11% | Population Healthy Nuclei (%) [6]: 61% and 68% | Population Hoechst High Intensity Objects (%) [6]: 20% and 22% | Population Membrane Permeable-Phenotype (%) [6]: 4% and 3% | Population Mitochondria Different-Phenotype (%) [6]: 78% and 68% | Population Mitotic Cells (%) [6]: 32% and 26% | Population Normal (%) [6]: 79% and 77% | Population Pyknosed Nuclei (%) [6]: 26% and 19% | Population Tubulin-Different-Phenotype (%) [6]: 55% and 65% | Total Cell Count [6]: 453 and 440
